# Hits are enriched below; roughly 4.3% of the tested compounds scored in any of these assays.
# TAAR1 antagonist – antagonists of human TAAR1 | 360,000 compounds, 1.5% hits | AID 624466 | inhibition, % at 3 µM | CHO RD-HGA16 TAAR1, Fluo-8 calcium fluorescence, antagonist;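 active = inhibition above a per-plate cutoff, the mean inhibition of test compounds on that plate plus 3 SD, cut at about 49% in these data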;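 also: 0% = DMSO plus EC80 beta-PEA response and 100% = DMSO alone without agonist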
#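 System: CHO RD-HGA16 cells bearing hTAAR1. Reagent: EC80 β-phenethylamine stimulus. Schedule: seeding 17-24 h prior, 75-min 37 °C, 30-min RT dye loading. Signal: Fluo-8 intracellular calcium dye fluorescence, real-time kinetic reads. Read-out: % inhibition from peak post-agonist over basal fluorescence ratio. Benchmarks: vehicle wells and EC80 agonist wells. Replicates: n of 1.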
# Beta2AR agonist – human beta-2 adrenergic receptor agonism by FAP | P07550 | Am2.2-beta2AR cells, FAP receptor internalization, flow cytometry | response, % (test concentration not listed) | 340,000 compounds, 0.43% hits | AID 504454;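 active = response above a set limit, near 3 SD of response in nonfluorescent compounds, cut at about 42% in these data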
# Target sequence (P07550 whole entry, looked up): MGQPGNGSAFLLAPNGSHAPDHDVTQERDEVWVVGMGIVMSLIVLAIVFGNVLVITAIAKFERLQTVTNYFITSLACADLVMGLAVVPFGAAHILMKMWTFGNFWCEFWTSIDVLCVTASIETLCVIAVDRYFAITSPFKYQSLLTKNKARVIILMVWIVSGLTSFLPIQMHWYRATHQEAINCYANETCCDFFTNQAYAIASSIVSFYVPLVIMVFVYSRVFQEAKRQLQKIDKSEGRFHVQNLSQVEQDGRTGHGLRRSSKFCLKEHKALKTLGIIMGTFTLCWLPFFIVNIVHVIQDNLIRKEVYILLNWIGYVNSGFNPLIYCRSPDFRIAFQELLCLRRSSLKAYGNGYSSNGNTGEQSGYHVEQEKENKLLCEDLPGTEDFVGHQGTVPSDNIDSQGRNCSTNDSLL
# MC4R antag cAMP – blocks human MC4R cAMP signaling; MC4R-expressing cells, MTII-stimulated cAMP, LANCE TR-FRET; 360,000 compounds, 0.48% hits; AID 540295; inhibition, % at 6.5 µM;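 active = inhibition above its plate's cutoff, the mean of tested wells on that plate plus 3 SD, cut at about 29% in these data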;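 also: 0% = Melanotan II alone and 100% = Melanotan II plus saturating MCL0020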
#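 Assay system: U2OS cells stably expressing human melanocortin 4 receptor (MC4R) / Dosing: 6.5 µM / Timing: compound 30 min, challenge 1 h, detection 1 h / Measured by: Eu-cAMP/anti-cAMP TR-FRET, emission 671 nm / Replicates: singlicate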
# MC4R ag barr – activates human MC4R beta-arrestin recruitment; P32245; U2OS MC4R beta-arrestin complementation, luminescence; percent of melanotan II response, DMSO zero; activation, % at 8.9 µM; 360,000 compounds, 0.98% hits;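 active = activation above a per-plate cutoff, the mean activation of sample wells on that plate plus 3 SD, cut at about 8% in these data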
# TAAR1 agonist – agonists of human TAAR1; 360,000 compounds, 0.99% hits; CHO RD-HGA16 TAAR1, Fluo-8 calcium fluorescence; vehicle wells 0%, saturating PEA agonist 100%; Q96RJ0; activation, % at 3 µM;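 active = activation above the mean activation of all test compounds in the run plus 3 SD, cut at about 38% in these data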
#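 Test system: RD-HGA16 (CHO) cells co-expressing Gα16 and hTAAR1 | Doses: Single dose, 3 µM | Schedule: 17-24 h seeding, 75 min 37 °C dye, 30 min RT | Evaluation: % activation from peak over basal fluorescence ratio, DMSO-to-PEA scaled | Technique: Kinetic Fluo-8 calcium fluorescence | Benchmarks: Low control DMSO, high control PEA (EC100)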
# m5-HT2A agonist – activates the mouse 5-HT2A serotonin receptor; P35363; CHO-K1 mHTR2A beta-arrestin complementation, luminescence; percent of 30 µM serotonin response; activation, % at 7.6 µM; 360,000 compounds, 0.66% hits;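 active = activation above a run cutoff, the mean activation of all tested compounds plus 3 SD, cut at about 14% in these data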;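 also: 0% = plate median of compound wells and 100% = 30 µM serotonin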
# TAAR1 nonsel count – counter-screen for TAAR1 antagonists: nonselective antagonists | inhibition, % at 3 µM | 2,400 compounds, 77% hits | counterscreen cell line, calcium fluorescence, antagonist mode | shares compounds with TAAR1 antagonist; in the data active = inhibition above about 22%;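 also: CHO-Ga16 host cells stimulated with ATP at an EC80 level; 0% = agonist EC80 plus vehicle and 100% = vehicle without agonist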
# TAAR1 antag conf – human TAAR1 antagonism, confirmed | 2,400 compounds, 40% hits | shares compounds with TAAR1 antagonist | TAAR1-expressing cells, fluorescence antagonist read-out | inhibition, % at 3 µM; in the data active = inhibition above about 49%;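 also: CHO-Ga16 host cells challenged with agonist PEA near its EC80; 0% = agonist at EC80 plus vehicle and 100% = vehicle with no agonist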
# Ga16 ag counter-1 – nonselective Ga16 agonism, counter-screen. shares compounds with TAAR1 antagonist. Ga16-expressing cells, calcium fluorescence, agonist counterscreen. activation, % at 3 µM. 2,400 compounds, 18% hits. AID 651953; in the data active = activation above about 12%;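 also: 0% = vehicle wells and 100% = saturating stimulus response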
# TAAR1 ag counter – TAAR1 agonism, antagonist counter-screen; shares compounds with TAAR1 antagonist; hTAAR1 cell line, fluorescence activation, agonist mode; activation, % at 3 µM; 2,400 compounds, 2% hits; AID 651955; in the data active = activation above about 37%;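 also: CHO cells stably expressing TAAR1 with calcium dye readout; 0% = DMSO vehicle and 100% = full agonist response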
# TAAR1 ag conf – confirmation of human TAAR1 agonists | 2,400 compounds, 82% hits | shares compounds with TAAR1 agonist | AID 651783 | activation, % at 3 µM | CHO RD-HGA16 TAAR1, Fluo-8 calcium fluorescence; scaled: DMSO 0%, maximal phenethylamine 100%;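 active = activation above a cutoff set at the run's mean compound activation plus 3 SD, cut at about 39% in these data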
# Ga16 ag counter-2 – nonselective agonist in parental cells, TAAR1 agonist counter-screen; AID 651787; CHO-Ga16 parental, Fluo-8 calcium fluorescence; normalized to maximal ATP response, DMSO zero; activation, % at 3 µM; shares compounds with TAAR1 agonist; 2,400 compounds, 50% hits;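 active = activation above the run cutoff, the mean activation over all tested wells plus 3 SD, cut at about 12% in these data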;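 also: 0% = DMSO wells and 100% = maximal ATP response on the peak over basal ratio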
# TAAR1 desensitize – TAAR1 response desensitization, agonist counter-screen; 2,400 compounds, 46% hits; inhibition, % at 3 µM; CHO RD-HGA16 hTAAR1, Fluo-8 calcium, beta-PEA response inhibition; shares compounds with TAAR1 agonist;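 active = inhibition above the run cutoff, the mean inhibition of all test compounds plus 3 SD, cut at about 49% in these data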;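 also: beta-PEA stimulus applied at its EC80; loss of beta-PEA calcium signal after compound pretreatment read as receptor desensitization; 0% = DMSO with beta-PEA at EC80 and 100% = DMSO alone without agonist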
# Ga16 antag count – nonselective Ga16 antagonism, counter-screen; 2,400 compounds, 39% hits; AID 651952; CHO-Ga16 ATP-induced calcium, Fluo-8 fluorescence; shares compounds with TAAR1 agonist; inhibition, % at 3 µM;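 active = inhibition above the plate's mean compound inhibition plus 3 SD, computed per plate, cut at about 22% in these data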;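 also: 0% = EC80 ATP with DMSO and 100% = DMSO wells without ATP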
# Active calls of the source: *; x = not tested or not shown.
SMILES,TAAR1 antagonist,Beta2AR agonist,MC4R antag cAMP,MC4R ag barr,TAAR1 agonist,m5-HT2A agonist,TAAR1 ag conf,Ga16 ag counter-2,TAAR1 desensitize,Ga16 antag count,others
CCOC(=O)[C@]12CCC=C1N(CCC1=CCCCC1)C(=O)[C@H](CC(=O)N1CCCC1)C2,-10,x,x,x,2,5,x,x,x,x,
c1ccc(N2CCN(c3nc4cc5c(cc4s3)OCO5)CC2)cc1,7,1,0,-1,5,-3,x,x,x,x,
CC(C)C(=O)Nc1ccc(NC(=O)c2cc3ccccc3o2)cc1,14,-3,4,-2,54*,1,45*,21*,49*,28*,
CCOC(=O)c1sc(NC(=O)CSc2nnnn2-c2ccccc2)nc1C,6,-1,25,7,0,-3,x,x,x,x,
COc1cc(CN(C)C)cc(C=O)c1O,x,8,2,2,x,-1,x,x,x,x,
Cc1ccccc1CS(=O)(=O)Cc1ccc(C(=O)NCCc2ccccc2)o1,41,8,8,2,72*,-5,48*,8,34,22*,
Cc1ccc(C)c(N2CCN(C(=O)CCc3nc(-c4ccccc4Cl)no3)CC2)c1,59*,5,1,2,3,-4,x,x,x,x,TAAR1 nonsel count=26*;TAAR1 antag conf=35;Ga16 ag counter-1=5;TAAR1 ag counter=4
Cn1cc(C(=O)NS(=O)(=O)Nc2ccc(Br)cc2)c2ccccc21,3,3,3,0,1,-1,x,x,x,x,
CC(C)CNc1cccc2c1S(=O)(=O)N(Cc1cccc(F)c1)[C@@H](C)[C@H](c1ccccc1)O2,3,x,x,x,0,x,x,x,x,x,
COc1ccc(N(CC(=O)N2CCc3ccccc3C2)S(C)(=O)=O)cc1OC,-8,0,0,0,51*,-1,28,3,4,9,
c1ccc(SCCOCCN2CCc3ccccc3C2)cc1,-20,6,16,-1,50*,-7,62*,0,15,4,
Cc1ccc2c(COC(=O)CNC(=O)c3ccccc3)cc(=O)oc2c1,15,-1,25,2,2,4,x,x,x,x,
Cc1ccc(-c2nc3ccccc3s2)cc1NC(=S)NC(=O)/C=C/c1ccco1,2,-7,-6,0,7,-2,x,x,x,x,
O=C(c1ccc(N2CCN(C(=O)c3cccc(F)c3)CC2)cc1)c1cccc(F)c1,53*,13,18,-2,4,-2,x,x,x,x,TAAR1 nonsel count=24*;TAAR1 antag conf=34;Ga16 ag counter-1=9;TAAR1 ag counter=11
Cc1ccc(C)c(OCC(=O)N2CCc3ccccc3C2)c1,-14,-10,2,-3,-1,1,x,x,x,x,

# Source: PubChem (several laboratories)
